Measurements reported in ChEMBL document CHEMBL1145965, “4-Substituted 4-hydroxycyclohexa-2,5-dien-1-ones with selective activities against colon and renal cancer cell lines” (J Med Chem, 2003).

Legend:
[1] = tested on: HT-29; experiment: Concentration of compound that cause 50% cytotoxicity of HT-29 colon cancer cell line; type: functional; details: Homo sapiens, read-out: Log LC50 (the source's name) (converted)
Procedure, shortened: (§1)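 NCI 60-cell-line panel screen. Each line was seeded in 96-well plates at a density set by its growth characteristics and incubated drug-free for 24 h. Test agents were then added at five 10-fold dilutions, with a top concentration of 100 μM.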

[2] = tested on: A549; experiment: Inhibitory activity against A549 lung adenocarcinoma cell line; type: functional, cell-based; details: Homo sapiens
Procedure, shortened: (§2)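 Cells grown in RPMI 1640 with 2 mM L-glutamine and 10% fetal calf serum, 37 °C, 5% CO2. Seeded at 5 × 10³ per well, 24 h adherence, then drug 0.1 nM–100 μM final (n = 8; DMSO stocks, dilutions in medium) for 72 h.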

[3] = tested on: NCI-H23; experiment: Concentration of compound that cause 50% cytotoxicity of NCI-H23 non small cell lung cancer cell line; type: functional; details: Homo sapiens, read-out: Log LC50 (the source's name) (converted); procedure, shortened: as §1
[4] = tested on: UACC-62; experiment: Concentration of compound that cause 50% cytotoxicity of UACC-62 melanoma cell line; type: functional; details: Homo sapiens, read-out: Log LC50 (the source's name) (converted)
[5] = tested on: OVCAR-8; experiment: Concentration of compound that cause 50% cytotoxicity of OVCAR-8 ovarian cancer cell line; type: functional; details: Homo sapiens, read-out: Log LC50 (the source's name) (converted); procedure, shortened: as §1
[6] = tested on: MDA-N; experiment: Concentration of compound that cause 50% cytotoxicity of MDA-N breast cancer cell line; type: functional; details: Homo sapiens, read-out: Log LC50 (the source's name) (converted); procedure, shortened: as §1
[7] = tested on: Hs-578T; experiment: Concentration of compound that cause 50% cytotoxicity of Hs 578.T breast cancer cell line; type: functional; details: Homo sapiens, read-out: LC50 (the source's name); procedure, shortened: as §1
[8] = tested on: HCC 2998; experiment: Concentration of compound that cause 50% cytotoxicity of HCC2998 colon cancer cell line; type: functional; details: Homo sapiens, read-out: Log LC50 (the source's name) (converted); procedure, shortened: as §1
[9] = tested on: LOX IMVI; experiment: Concentration of compound that cause 50% cytotoxicity of LOX IMVI melanoma cell line; type: functional; details: Homo sapiens, read-out: Log LC50 (the source's name) (converted); procedure, shortened: as §1
[10] = tested on: SW-620; experiment: Concentration of compound that cause 50% cytotoxicity of SW-620 colon cancer cell line; type: functional; details: Homo sapiens, read-out: LC50 (the source's name); procedure, shortened: as §1
[11] = tested on: DU-145; experiment: Concentration of compound that cause 50% cytotoxicity of DU-145 prostate cancer cell line; type: functional; details: Homo sapiens, read-out: Log LC50 (the source's name) (converted); procedure, shortened: as §1
[12] = tested on: HT-29; experiment: Inhibitory activity against HT-29 colon cancer cell line; type: functional, cell-based; details: Homo sapiens; procedure, shortened: as §2
[13] = tested on: EKVX; experiment: Concentration of compound that cause 50% cytotoxicity of EKVX non small cell lung cancer cell line; type: functional; details: Homo sapiens, read-out: Log LC50 (the source's name) (converted); procedure, shortened: as §1
[14] = tested on: Panel NCI-60 (60 carcinoma cell lines); experiment: In vitro mean growth lethal concentration in renal subpanel against 60-cell panel; type: functional; details: Homo sapiens, read-out: Mean LC50
[15] = tested on: CCRF-CEM; experiment: Concentration of compound that cause 50% cytotoxicity of CCRF-CEM leukemia cell line; type: functional; details: Homo sapiens, read-out: Log LC50 (the source's name) (converted); procedure, shortened: as §1
[16] = tested on: SN12C; experiment: Concentration of compound that cause 50% cytotoxicity of SN12C renal cancer cell line; type: functional; details: Homo sapiens, read-out: Log LC50 (the source's name) (converted); procedure, shortened: as §1
[17] = tested on: M14; experiment: Concentration of compound that cause 50% cytotoxicity of M14 melanoma cell line; type: functional; details: Homo sapiens, read-out: Log LC50 (the source's name) (converted); procedure, shortened: as §1
[18] = tested on: SNB-75; experiment: Concentration of compound that cause 50% cytotoxicity of SNB-75 CNS cancer cell line; type: functional; details: Homo sapiens, read-out: Log LC50 (the source's name) (converted); procedure, shortened: as §1
[19] = tested on: HCT-15; experiment: Concentration of compound that cause 50% cytotoxicity of HCT-15 colon cancer cell line; type: functional; details: Homo sapiens, read-out: Log LC50 (the source's name) (converted); procedure, shortened: as §1
[20] = tested on: NCI-H322M; experiment: Concentration of compound that cause 50% cytotoxicity of NCI-H322M non small cell lung cancer cell line; type: functional; details: Homo sapiens, read-out: Log LC50 (the source's name) (converted); procedure, shortened: as §1
[21] = tested on: HCT-116; experiment: Concentration of compound that cause 50% cytotoxicity of HCT116 colon cancer cell line; type: functional; details: Homo sapiens, read-out: Log LC50 (the source's name) (converted); procedure, shortened: as §1
[22] = tested on: 786-0; experiment: Concentration of compound that cause 50% cytotoxicity of 786-0 renal cancer cell line; type: functional; details: Homo sapiens, read-out: Log LC50 (the source's name) (converted); procedure, shortened: as §1
[23] = tested on: RXF 393; experiment: Concentration of compound that cause 50% cytotoxicity of RXF393 renal cancer cell line; type: functional; details: Homo sapiens, read-out: Log LC50 (the source's name) (converted); procedure, shortened: as §1
[24] = tested on: ACHN; experiment: Concentration of compound that cause 50% cytotoxicity of ACHN renal cancer cell line; type: functional; details: Homo sapiens, read-out: Log LC50 (the source's name) (converted); procedure, shortened: as §1
[25] = tested on: Panel NCI-60 (60 carcinoma cell lines); experiment: In vitro mean growth lethal concentration in colon subpanel against 60-cell panel; type: functional; details: Homo sapiens, read-out: Mean LC50
[26] = tested on: SR; experiment: Concentration of compound that cause 50% cytotoxicity of SR leukemia cell line; type: functional; details: Homo sapiens, read-out: LC50 (the source's name); procedure, shortened: as §1
[27] = tested on: U-251; experiment: Concentration of compound that cause 50% cytotoxicity of U251 CNS cancer cell line; type: functional; details: Homo sapiens, read-out: Log LC50 (the source's name) (converted); procedure, shortened: as §1
[28] = tested on: HOP-62; experiment: Concentration of compound that cause 50% cytotoxicity of HOP-62 non small cell lung cancer cell line; type: functional; details: Homo sapiens, read-out: Log LC50 (the source's name) (converted); procedure, shortened: as §1
[29] = tested on: A498; experiment: Concentration of compound that cause 50% cytotoxicity of A498 renal cancer cell line; type: functional; details: Homo sapiens, read-out: Log LC50 (the source's name) (converted); procedure, shortened: as §1
[30] = tested on: SK-MEL-28; experiment: Concentration of compound that cause 50% cytotoxicity of SK-MEL-28 melanoma cell line; type: functional; details: Homo sapiens, read-out: Log LC50 (the source's name) (converted); procedure, shortened: as §1
[31] = tested on: NCI/ADR-RES; experiment: Concentration of compound that cause 50% cytotoxicity of NCI/ADR-RES breast cancer cell line; type: functional; details: Homo sapiens, read-out: LC50 (the source's name); procedure, shortened: as §1
[32] = tested on: MDA-MB-231; experiment: Concentration of compound that cause 50% cytotoxicity of MDA-MB-231/ATCC breast cancer cell line; type: functional; details: Homo sapiens, read-out: Log LC50 (the source's name) (converted); procedure, shortened: as §1

O=C1C=CC(O)(c2nc3ccccc3s2)C=C1
CC50 [1]: 692 nM
IC50 [2]: 2350 nM
CC50 [3]: 5130 nM
CC50 [4]: 5750 nM
CC50 [5]: 5010 nM
CC50 [6]: 1000 nM
CC50 [7]: > 4000 nM
CC50 [8]: 977 nM
CC50 [9]: 3800 nM
CC50 [10]: > 4000 nM
CC50 [11]: 3390 nM
IC50 [12]: 380 nM
CC50 [13]: 5750 nM
CC50 [14]: 1570 nM
CC50 [15]: 2570 nM
CC50 [16]: 1450 nM
CC50 [17]: 5250 nM
CC50 [18]: 4680 nM
CC50 [19]: 2450 nM
CC50 [20]: 23400 nM
CC50 [21]: 468 nM
CC50 [22]: 1050 nM
CC50 [23]: 575 nM
CC50 [24]: 2750 nM
CC50 [25]: 1760 nM
CC50 [26]: > 4000 nM
CC50 [27]: 2570 nM
CC50 [28]: 12600 nM
CC50 [29]: 8510 nM
CC50 [30]: 2510 nM
CC50 [31]: > 4000 nM
CC50 [32]: 5750 nM
